Results published in ChEMBL document CHEMBL5108039, “Piperazine tethered bergenin heterocyclic hybrids: design, synthesis, anticancer activity, and molecular docking studies” (RSC Med Chem, 2022).

Experiments:
HCT-15 = test: Cytotoxicity against human HCT-15 cells assessed as cell growth inhibition; assay type: functional, cell-based
Outline: (§1)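 Compounds were dissolved in sterile DMSO as 10 mg ml−1 stocks and tested for in vitro growth inhibition of human cancer cell lines. Doxorubicin was the standard drug and DMSO (0.01%) the vehicle control. IC50 values are reported as means.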

CAL-27 = test: Cytotoxicity against human CAL-27 cells assessed as cell growth inhibition; assay type: functional, cell-based; outline: as §1
SCC-9 = test: Cytotoxicity against human SCC-9 cells assessed as cell growth inhibition; assay type: functional, cell-based; outline: as §1
A549 = test: Cytotoxicity against human A549 cells assessed as cell growth inhibition; assay type: functional, cell-based
Outline: (§2)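 Compounds were dissolved in sterile DMSO as 10 mg ml−1 stocks and tested in vitro for cytotoxicity in a cell-line panel, with DMSO (0.01%) as vehicle control and doxorubicin as standard. Mean IC50 values were reported, and the normal lung epithelial cells were tested up to 100 μM.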

MCF7 = test: Cytotoxicity against human MCF7 cells assessed as cell growth inhibition; assay type: functional, cell-based; outline: as §1
[1] = Cytotoxicity against human BEAS-2B cells assessed as cell growth inhibition; assay type: toxicity, cell-based; outline: as §2

| SMILES | IC50 (HCT-15) [µM] | IC50 (CAL-27) [µM] | IC50 (SCC-9) [µM] | IC50 (A549) [µM] | IC50 (MCF7) [µM] | IC50 [1] [µM] |
| --- | --- | --- | --- | --- | --- | --- |
| CCOc1ccc2nc(NC(=O)CN3CCN(Cc4c(O)c(OC)c(O)c5c4C(=O)OC4C5O[C@H](CO)[C@@H](O)[C@@H]4O)CC3)sc2c1 (stereo partly specified) | > 100 | 83.7 | > 100 | > 100 | > 100 | > 100 |
| COc1c(O)c(CN2CCN(S(=O)(=O)c3ccc(Br)cc3)CC2)c2c(c1O)C1O[C@H](CO)[C@@H](O)[C@H](O)C1OC2=O (stereo partly specified) | > 100 | > 100 | > 100 | > 100 | > 100 | 22.4 |
| COc1c(O)c(CN2CCN(S(=O)(=O)c3ccc(C)cc3)CC2)c2c(c1O)C1O[C@H](CO)[C@@H](O)[C@H](O)C1OC2=O (stereo partly specified) | > 100 | 56.8 | > 100 | > 100 | > 100 | 51.6 |
| COc1c(O)c(CN2CCN(CC(=O)Nc3nc4ccc(F)cc4s3)CC2)c2c(c1O)C1O[C@H](CO)[C@@H](O)[C@H](O)C1OC2=O (stereo partly specified) | > 100 | 53 | > 100 | > 100 | > 100 | > 100 |
| COc1c(O)c(CN2CCN(CC(=O)Nc3nc4c(Cl)cccc4s3)CC2)c2c(c1O)C1O[C@H](CO)[C@@H](O)[C@H](O)C1OC2=O (stereo partly specified) | 30.2 | 15.4 | 17.4 | 22.5 | 19.6 | 21.7 |
| COc1c(O)c(CN2CCN(CC(=O)Nc3nc4ccc(Cl)cc4s3)CC2)c2c(c1O)C1O[C@H](CO)[C@@H](O)[C@H](O)C1OC2=O (stereo partly specified) | 97.6 | > 100 | 32.6 | 65.6 | 64.1 | 44.2 |
| COc1c(O)cc2c(c1O)C1O[C@H](CO)[C@@H](O)[C@H](O)C1OC2=O (stereo partly specified) | > 100 | > 100 | > 100 | > 100 | > 100 | > 100 |
| COc1c(O)c(CN2CCN(S(=O)(=O)c3cccc4ccccc34)CC2)c2c(c1O)C1O[C@H](CO)[C@@H](O)[C@H](O)C1OC2=O (stereo partly specified) | > 100 | 74 | > 100 | > 100 | > 100 | > 100 |
| COc1c(O)c(CN2CCN(S(=O)(=O)c3ccc(F)cc3Cl)CC2)c2c(c1O)C1O[C@H](CO)[C@@H](O)[C@H](O)C1OC2=O (stereo partly specified) | > 100 | > 100 | > 100 | > 100 | > 100 | > 100 |
| COc1c(O)c(CN2CCN(S(=O)(=O)c3cccs3)CC2)c2c(c1O)C1O[C@H](CO)[C@@H](O)[C@H](O)C1OC2=O (stereo partly specified) | > 100 | > 100 | > 100 | > 100 | > 100 | > 100 |
| COc1c(O)c(CN2CCN(S(=O)(=O)c3ccc(F)c(F)c3)CC2)c2c(c1O)C1O[C@H](CO)[C@@H](O)[C@H](O)C1OC2=O (stereo partly specified) | > 100 | > 100 | > 100 | > 100 | > 100 | > 100 |
| COc1ccc2nc(NC(=O)CN3CCN(Cc4c(O)c(OC)c(O)c5c4C(=O)OC4C5O[C@H](CO)[C@@H](O)[C@@H]4O)CC3)sc2c1 (stereo partly specified) | > 100 | > 100 | > 100 | > 100 | > 100 | > 100 |
| COc1c(O)c(CN2CCN(CC(=O)Nc3nc(-c4ccc5ccccc5c4)cs3)CC2)c2c(c1O)C1O[C@H](CO)[C@@H](O)[C@H](O)C1OC2=O (stereo partly specified) | > 100 | 42.7 | > 100 | 40.6 | 25.2 | > 100 |
| COc1c(O)c(CN2CCN(CC(=O)Nc3nc(-c4ccc(Cl)cc4)cs3)CC2)c2c(c1O)C1O[C@H](CO)[C@@H](O)[C@H](O)C1OC2=O (stereo partly specified) | > 100 | 46.6 | > 100 | 49.9 | 37.3 | > 100 |
| COc1c(O)c(CN2CCN(CC(=O)Nc3nc(-c4cccc5ccccc45)cs3)CC2)c2c(c1O)C1O[C@H](CO)[C@@H](O)[C@H](O)C1OC2=O (stereo partly specified) | 86.2 | 57.2 | 65.5 | > 100 | > 100 | 83.5 |
| COc1ccc(S(=O)(=O)N2CCN(Cc3c(O)c(OC)c(O)c4c3C(=O)OC3C4O[C@H](CO)[C@@H](O)[C@@H]3O)CC2)cc1 (stereo partly specified) | > 100 | > 100 | > 100 | > 100 | > 100 | > 100 |
| COc1c(O)c(CN2CCN(S(=O)(=O)c3ccc([N+](=O)[O-])cc3)CC2)c2c(c1O)C1O[C@H](CO)[C@@H](O)[C@H](O)C1OC2=O (stereo partly specified) | > 100 | 91.6 | > 100 | > 100 | > 100 | > 100 |
| COc1c(O)c(CN2CCN(S(=O)(=O)c3ccc(F)c(F)c3F)CC2)c2c(c1O)C1O[C@H](CO)[C@@H](O)[C@H](O)C1OC2=O (stereo partly specified) | > 100 | > 100 | > 100 | > 100 | > 100 | > 100 |
| COc1c(O)c(CN2CCN(S(=O)(=O)c3ccccc3)CC2)c2c(c1O)C1O[C@H](CO)[C@@H](O)[C@H](O)C1OC2=O (stereo partly specified) | > 100 | 85.5 | > 100 | > 100 | > 100 | > 100 |
| COc1c(O)c(CN2CCN(S(=O)(=O)c3ccc(OC(F)(F)F)cc3)CC2)c2c(c1O)C1O[C@H](CO)[C@@H](O)[C@H](O)C1OC2=O (stereo partly specified) | > 100 | > 100 | > 100 | > 100 | > 100 | > 100 |
| COc1c(O)c(CN2CCN(S(=O)(=O)c3ccc(C(F)(F)F)cc3)CC2)c2c(c1O)C1O[C@H](CO)[C@@H](O)[C@H](O)C1OC2=O (stereo partly specified) | > 100 | 68.6 | > 100 | > 100 | > 100 | > 100 |
| COc1ccc(S(=O)(=O)N2CCN(Cc3c(O)c(OC)c(O)c4c3C(=O)OC3C4O[C@H](CO)[C@@H](O)[C@@H]3O)CC2)cc1OC (stereo partly specified) | > 100 | > 100 | > 100 | > 100 | > 100 | > 100 |
| COc1c(O)c(CN2CCN(CC(=O)Nc3nc4c(C)cccc4s3)CC2)c2c(c1O)C1O[C@H](CO)[C@@H](O)[C@H](O)C1OC2=O (stereo partly specified) | > 100 | 81.2 | > 100 | > 100 | > 100 | > 100 |
| COc1c(O)c(CN2CCN(CC(=O)Nc3nc4ccccc4s3)CC2)c2c(c1O)C1O[C@H](CO)[C@@H](O)[C@H](O)C1OC2=O (stereo partly specified) | > 100 | 91.2 | 64.8 | > 100 | > 100 | 97.3 |
| COc1c(O)c(CN2CCN(S(=O)(=O)c3ccc(F)c(Cl)c3)CC2)c2c(c1O)C1O[C@H](CO)[C@@H](O)[C@H](O)C1OC2=O (stereo partly specified) | > 100 | 92.9 | > 100 | > 100 | > 100 | > 100 |
| COc1c(O)c(CN2CCN(CC(=O)Nc3nc4ccc([N+](=O)[O-])cc4s3)CC2)c2c(c1O)C1O[C@H](CO)[C@@H](O)[C@H](O)C1OC2=O (stereo partly specified) | 85.9 | 30.5 | 37.6 | > 100 | > 100 | 58.6 |
